Published values collected from several papers.
Compare with care: the assays were run in different laboratories.
Target: Serine/threonine-protein kinase 3 (STK3, Homo sapiens, UniProt Q13188)
One construct used (Q13188 1-491): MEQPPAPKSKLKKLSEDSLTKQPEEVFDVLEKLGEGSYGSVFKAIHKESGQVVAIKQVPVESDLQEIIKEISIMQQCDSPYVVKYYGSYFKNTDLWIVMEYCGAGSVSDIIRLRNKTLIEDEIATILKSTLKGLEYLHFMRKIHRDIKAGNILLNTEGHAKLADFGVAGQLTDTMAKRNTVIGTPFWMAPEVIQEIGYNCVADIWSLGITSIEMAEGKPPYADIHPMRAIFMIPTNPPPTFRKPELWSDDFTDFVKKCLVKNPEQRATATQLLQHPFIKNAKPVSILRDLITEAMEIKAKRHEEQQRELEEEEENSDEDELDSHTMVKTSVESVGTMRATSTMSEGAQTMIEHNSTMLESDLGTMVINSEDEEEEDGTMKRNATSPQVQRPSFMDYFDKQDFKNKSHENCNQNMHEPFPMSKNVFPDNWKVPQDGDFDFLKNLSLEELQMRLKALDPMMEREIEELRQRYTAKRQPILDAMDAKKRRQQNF

SMILES	test	system	conditions	measurement	value
O=C(O)[C@@H]1[C@@H](Cn2nnc3ccccc3c2=O)CC[C@H]1C(=O)c1ccc(OCCC2CCOCC2)cc1	cell-free assay, competition with immobilised ligand	–	1 µM	remaining binding	100%
CC1(C)NC(=O)c2[nH]c3c(Cl)c(Cl)ccc3c2C1C#N (centres unmarked)	thermal stability, DSF	–	10 µM	ΔTm	0.2 °C
CNC(=O)c1cc(Oc2ccc(NC(=O)Nc3ccc(Cl)c(C(F)(F)F)c3)cc2)ccn1	cell-free assay, inhibitor	–	10 µM	inhibition	-8%
Cn1c2c(c3ccccc31)C(C#N)C(C)(C)NC2=O (centres unmarked)	thermal stability, DSF	–	10 µM	ΔTm	-0.5 °C
CCN1CCN(Cc2ccc(NC(=O)c3ccc(C)c(Oc4ccnc5[nH]ccc45)c3)cc2C(F)(F)F)CC1	target engagement in cells, inhibitor, chemoproteomics	Huh-7	1 µM	inhibition	-58.9%
COc1cc(/C=C/C(=O)CC(=O)/C=C/c2ccc(O)c(OC)c2)ccc1O	enzyme activity, inhibitor	–	1 µM	activity vs control	42%
FC(F)(F)Oc1cccc(-c2cnc3ccc(-c4ccncc4)nn23)c1	enzyme activity, inhibitor, radiometric	–	5 µM	activity vs control	71%
CCN(CC)c1ccc(C2=NNC(=O)CC2C)cc1[N+](=O)[O-] (centres unmarked)	enzyme activity, inhibitor	–	10 µM	remaining activity	87%
CCCOc1ccc(OC)c(F)c1C(=O)c1ccc(C(=O)N[C@@H]2CNC[C@H]2NC(=O)c2ccc3[nH]ncc3c2)cc1	enzyme activity, inhibitor	–	10 µM	remaining activity	85%
Cn1c2c(c3ccc(Cl)c(Cl)c31)C(C#N)C(C)(C)NC2=O (centres unmarked)	thermal stability, DSF	–	10 µM	ΔTm	0.4 °C
CC(C)(C)c1nc2c(s1)c1nc(N)ncc1c1ccc(NS(=O)(=O)c3c(F)cccc3F)c(F)c12	enzyme activity, inhibitor, radiometric	–	1 µM	remaining activity	89%
CN(C)C(=O)Cn1cc(-c2nc(C3(c4ccc(-c5cnc(N)nc5)cc4)CC3)no2)cn1	cell-free assay, competition with immobilised ligand	–	1 µM	remaining binding	100%
O=C1Nc2ccc(Cl)cc2C1=Cc1cc(Cl)c(O)c(Cl)c1	cell-free assay	–	0.5 µM	remaining signal	31.6%
O=C(N[C@H]1CCCCC/C=C\C2C[C@@]2(C(=O)O)NC(=O)[C@@H]2C[C@@H](Oc3ccncc3)CN2C1=O)OC1CCCC1 (some centres unmarked)	binding, competition with immobilised ligand	–	1 µM	remaining binding	76%
CNc1cccc2cc(C(=O)Nc3ccc(C(=O)O)cc3)c(=O)[nH]c12	enzyme activity, inhibitor	–	10 µM	inhibition	4.2%
CCN(CC)CCNC(=O)c1c(C)[nH]c(/C=C2\C(=O)Nc3ccc(F)cc32)c1C	cell-free assay	–	0.5 µM	remaining signal	24.8%
Cc1sc(C(=O)NC2COC2)cc1-n1cc(NC(=O)Nc2c(F)cccc2Cl)cn1	enzyme activity, inhibitor	–	10 µM	remaining activity	93.9%
COc1cc2ncnc(Nc3ccc(Oc4ccccc4)c(C)c3C)c2cc1OC	enzyme activity, inhibitor	–	1 µM	inhibition	1%
CNCc1ccc(-c2cc(-c3nc(-c4ccc(S(=O)(=O)C(C)C)cc4)cnc3N)on2)cc1	enzyme activity, inhibitor	–	0.4 µM	inhibition	18%

SMILES	test	system	conditions	measurement	value
Cc1cc(-n2nc(Cc3cc(F)cc(C(F)(F)F)c3)nc2C)ccc1C(N)=O	cell-free assay, competition with immobilised ligand	–	1 µM	remaining binding	100%
FC(F)c1nc2ccccc2n1-c1nc(N2CCOCC2)nc(N2CCOCC2)n1	enzyme activity, inhibitor	–	10 µM	remaining activity	92%
Cc1c(NC(=O)c2cc(C(N)=O)nc3cc(F)ccc23)c(C(F)(F)F)nn1Cc1ccc(C(C)(C)C)cc1	cell-free assay, competition with immobilised ligand	–	1 µM	remaining binding	90%
CN(C)S(=O)(=O)c1ccc2c(c1)/C(=C/c1cc3c([nH]1)CCCC3)C(=O)N2	cell-free assay	–	0.5 µM	remaining signal	24.3%
Nc1nc(Nc2ccccc2)sc1C(=O)c1c(F)cccc1F	enzyme activity, inhibitor	–	10 µM	remaining activity	40%
CN1CCN(c2cnc3c(C4CCN(C(=O)c5ccc(OC(F)(F)F)cc5N)CC4)ncnc3c2)CC1	cell-free assay, competition with immobilised ligand	–	1 µM	remaining binding	82%
O=C(Nc1cnn(-c2csc(C(=O)NC3COC3)c2)c1)Nc1c(F)cccc1Cl	enzyme activity, inhibitor	–	5 µM	remaining activity	93.2%
Cn1c2c(Cl)c(Cl)ccc2c2cc(N)[nH]c(=O)c21	thermal stability, DSF	–	10 µM	ΔTm	2.2 °C
COc1cc(Nc2cnc(C#N)c(O[C@H](C)CN(C)C)n2)ncc1-c1cnn(C)c1	enzyme activity, inhibitor, radiometric	–	1 µM	remaining activity	67%
COc1cc2c(N3CCN(C(=O)Nc4ccc(OC(C)C)cc4)CC3)ncnc2cc1OCCCN1CCCCC1	cell-free assay	–	0.5 µM	remaining signal	94.7%
CN1CC(Oc2cnc(C#N)cc2-c2ccn3nc(NC(=O)C4CC4)cc3c2)C1	enzyme activity, inhibitor	–	1 µM	inhibition	4%
Cn1nc(C(F)(F)F)cc1-c1cnc(N2CCc3cc(S(=O)(=O)Nc4c(F)cc(Cl)cc4F)cc(N4CCCC4=O)c32)nc1	cell-free assay, competition with immobilised ligand	–	1 µM	remaining binding	90%
Cc1ccc(C(=O)NCc2ccsc2)cc1C#Cc1cn(C(C)C)c2ncnc(N)c12	enzyme activity, inhibitor	–	1 µM	activity vs control	78%
Cc1ccc(Nc2nccc(N(C)c3ccc4c(C)n(C)nc4c3)n2)cc1S(N)(=O)=O	cell-free assay, inhibitor	–	0.3 µM	inhibition	1%
CCCS(=O)(=O)Nc1ccc(F)c(C(=O)c2c[nH]c3ncc(-c4ccc(Cl)cc4)cc23)c1F	enzyme activity, inhibitor	–	1 µM	inhibition	< 10%
Cc1cnc(NC2CCOCC2)nc1-n1cnc(C(=O)NC(CN)c2cc(F)cc(Cl)c2)c1 (centres unmarked)	enzyme activity, inhibitor, radiometric	–	1 µM	remaining activity	108%
COc1ccc2cc(OCC3(C(=O)O)CN(C(=O)c4ccc(F)cc4)C3)ccc2c1	cell-free assay, competition with immobilised ligand	–	1 µM	remaining binding	100%
Cn1c2c(Cl)c(Cl)ccc2c2cc[nH]c(=O)c21	thermal stability, DSF	–	10 µM	ΔTm	1.9 °C
COc1cc(Cl)c(C(=O)N[C@@H](CN[C@H]2CC[C@@H](N)CC2)Cc2ccc(C#N)cc2)cc1-c1ccc(CN[C@H](C)c2ccc(C)cc2)o1	enzyme activity, inhibitor	–	1 µM	remaining activity	97%
